Measured values from ChEMBL document CHEMBL1142874, “Design and synthesis of anticonvulsants from a combined phthalimide-GABA-anilide and hydrazone pharmacophore” (Eur J Med Chem, 2007).
Calls of active or inactive are those of the source. The calls are words filed in the database; no cut-off is given here.

test system: Mus musculus; assay: Anticonvulsant activity in Albino CF1 mouse upto 300 mg/kg, ip in maximal electroshock seizure test; type: functional, organism-based; set-up: dose 300 mg/kg; conditions: not given
How it was run: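 Mice dosed i.p. (0.01 mL/g) at 30, 100 and 300 mg/kg. Electroshock challenge run 30 min and 4 h after dosing.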

SMILES	Activity
C/C(=N/NC(=O)CCCN1C(=O)c2ccccc2C1=O)c1ccccc1	inactive
O=C(CCCN1C(=O)c2ccccc2C1=O)N/N=C\c1ccccc1	inactive
O=C1NC(=O)C(c2ccccc2)(c2ccccc2)N1 [PHENYTOIN]	inactive
C/C(=N/NC(=O)CCCN1C(=O)c2ccccc2C1=O)c1ccc(C)cc1	inactive
Cc1cccc(C)c1NC(=O)CCCN1C(=O)c2ccccc2C1=O	inactive
Cc1cc(NC(=O)CCCN2C(=O)c3ccccc3C2=O)ccc1Br	inactive
Cc1ccc(NC(=O)CCCN2C(=O)c3ccccc3C2=O)c(C)c1	inactive
O=C(CCCN1C(=O)c2ccccc2C1=O)Nc1ccc(Cl)cc1	inactive
Cc1c(Cl)cccc1NC(=O)CCCN1C(=O)c2ccccc2C1=O	inactive
C/C(=N/NC(=O)CCCN1C(=O)c2ccccc2C1=O)c1ccccc1O	inactive

test system: Mus musculus; assay: Anticonvulsant activity against subcutaneous pentylenetetrazole-induced seizure in Albino CF1 mouse at 30 mg/kg, ip after 0.5 hrs; type: functional, organism-based; set-up: dose 30 mg/kg; conditions: not given
How it was run: (§1)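 Test compounds given i.p. to mice at 0.01 mL/g, at 30, 100 or 300 mg/kg. The seizure challenge followed at 0.5 h and at 4 h after dosing. The value recorded is the lowest dose that protected half or more of the mice. Where no activity was seen, the maximum dose given was 300 mg/kg.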

SMILES	Activity
C/C(=N/NC(=O)CCCN1C(=O)c2ccccc2C1=O)c1ccc(C)cc1	Active

test system: Mus musculus; assay: Anticonvulsant activity against subcutaneous pentylenetetrazole-induced seizure in Albino CF1 mouse at 100 mg/kg, ip after 0.5 hrs; type: functional, organism-based; set-up: dose 100 mg/kg; conditions: not given; how it was run: as §1

SMILES	Activity
Cc1cc(NC(=O)CCCN2C(=O)c3ccccc3C2=O)ccc1Br	Active

test system: Mus musculus; assay: Anticonvulsant activity against subcutaneous pentylenetetrazole-induced seizure in Albino CF1 mouse at 300 mg/kg, ip after 0.5 hrs; type: functional, organism-based; set-up: dose 300 mg/kg; conditions: not given; how it was run: as §1

SMILES	Activity
C/C(=N/NC(=O)CCCN1C(=O)c2ccccc2C1=O)c1ccccc1	inactive
O=C(CCCN1C(=O)c2ccccc2C1=O)N/N=C\c1ccccc1	inactive
O=C1NC(=O)C(c2ccccc2)(c2ccccc2)N1 [PHENYTOIN]	inactive
Cc1cccc(C)c1NC(=O)CCCN1C(=O)c2ccccc2C1=O	inactive
Cc1ccc(NC(=O)CCCN2C(=O)c3ccccc3C2=O)c(C)c1	inactive
O=C(CCCN1C(=O)c2ccccc2C1=O)Nc1ccc(Cl)cc1	inactive
Cc1c(Cl)cccc1NC(=O)CCCN1C(=O)c2ccccc2C1=O	Active
C/C(=N/NC(=O)CCCN1C(=O)c2ccccc2C1=O)c1ccccc1O	inactive

test system: Mus musculus; assay: Anticonvulsant activity against subcutaneous pentylenetetrazole-induced seizure in Albino CF1 mouse at 30 mg/kg, ip after 4 hrs; type: functional, organism-based; set-up: dose 30 mg/kg; conditions: not given; how it was run: as §1

SMILES	Activity
Cc1ccc(NC(=O)CCCN2C(=O)c3ccccc3C2=O)c(C)c1	Active
Cc1c(Cl)cccc1NC(=O)CCCN1C(=O)c2ccccc2C1=O	Active

test system: Mus musculus; assay: Anticonvulsant activity against subcutaneous pentylenetetrazole-induced seizure in Albino CF1 mouse at 100 mg/kg, ip after 4 hrs; type: functional, organism-based; set-up: dose 100 mg/kg; conditions: not given; how it was run: as §1

SMILES	Activity
Cc1cccc(C)c1NC(=O)CCCN1C(=O)c2ccccc2C1=O	Active

test system: Mus musculus; assay: Anticonvulsant activity against subcutaneous pentylenetetrazole-induced seizure in Albino CF1 mouse at 300 mg/kg, ip after 4 hrs; type: functional, organism-based; set-up: dose 300 mg/kg; conditions: not given; how it was run: as §1

SMILES	Activity
C/C(=N/NC(=O)CCCN1C(=O)c2ccccc2C1=O)c1ccccc1	inactive
O=C(CCCN1C(=O)c2ccccc2C1=O)N/N=C\c1ccccc1	inactive
O=C1NC(=O)C(c2ccccc2)(c2ccccc2)N1 [PHENYTOIN]	inactive
C/C(=N/NC(=O)CCCN1C(=O)c2ccccc2C1=O)c1ccc(C)cc1	inactive
Cc1cc(NC(=O)CCCN2C(=O)c3ccccc3C2=O)ccc1Br	inactive
O=C(CCCN1C(=O)c2ccccc2C1=O)Nc1ccc(Cl)cc1	inactive
C/C(=N/NC(=O)CCCN1C(=O)c2ccccc2C1=O)c1ccccc1O	inactive

test system: Mus musculus; assay: Anticonvulsant activity against subcutaneous strychnine-induced seizure in Albino CF1 mouse at 100 mg/kg, ip after 0.5 hrs; type: functional, organism-based; set-up: dose 100 mg/kg; conditions: not given; how it was run: as §1

SMILES	Activity
C/C(=N/NC(=O)CCCN1C(=O)c2ccccc2C1=O)c1ccccc1	Active
O=C(CCCN1C(=O)c2ccccc2C1=O)N/N=C\c1ccccc1	Active
Cc1cccc(C)c1NC(=O)CCCN1C(=O)c2ccccc2C1=O	Active
O=C(CCCN1C(=O)c2ccccc2C1=O)Nc1ccc(Cl)cc1	Active
C/C(=N/NC(=O)CCCN1C(=O)c2ccccc2C1=O)c1ccccc1O	Active

test system: Mus musculus; assay: Anticonvulsant activity against subcutaneous strychnine-induced seizure in Albino CF1 mouse at 300 mg/kg, ip after 0.5 hrs; type: functional, organism-based; set-up: dose 300 mg/kg; conditions: not given; how it was run: as §1

SMILES	Activity
O=C1NC(=O)C(c2ccccc2)(c2ccccc2)N1 [PHENYTOIN]	inactive
C/C(=N/NC(=O)CCCN1C(=O)c2ccccc2C1=O)c1ccc(C)cc1	inactive
Cc1cc(NC(=O)CCCN2C(=O)c3ccccc3C2=O)ccc1Br	inactive
Cc1ccc(NC(=O)CCCN2C(=O)c3ccccc3C2=O)c(C)c1	inactive
Cc1c(Cl)cccc1NC(=O)CCCN1C(=O)c2ccccc2C1=O	Active

test system: Mus musculus; assay: Anticonvulsant activity against intraperitoneal picrotoxin-induced seizure in Albino CF1 mouse at 30 mg/kg, ip after 0.5 hrs; type: functional, organism-based; set-up: dose 30 mg/kg; conditions: not given
How it was run: (§2)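 Mice received the test compound by intraperitoneal injection at 30, 100 or 300 mg/kg. They were then challenged with intraperitoneal picrotoxin and scored for anticonvulsant protection 0.5 h or 4 h after dosing. The value recorded is the lowest dose that protected half or more of the mice. A dash means no activity up to 300 mg/kg.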

SMILES	Activity
Cc1cccc(C)c1NC(=O)CCCN1C(=O)c2ccccc2C1=O	Active

test system: Mus musculus; assay: Anticonvulsant activity against intraperitoneal picrotoxin-induced seizure in Albino CF1 mouse at 100 mg/kg, ip after 0.5 hrs; type: functional, organism-based; set-up: dose 100 mg/kg; conditions: not given; how it was run: as §2

SMILES	Activity
C/C(=N/NC(=O)CCCN1C(=O)c2ccccc2C1=O)c1ccccc1	Active
O=C(CCCN1C(=O)c2ccccc2C1=O)N/N=C\c1ccccc1	Active
Cc1cc(NC(=O)CCCN2C(=O)c3ccccc3C2=O)ccc1Br	Active
Cc1c(Cl)cccc1NC(=O)CCCN1C(=O)c2ccccc2C1=O	Active
C/C(=N/NC(=O)CCCN1C(=O)c2ccccc2C1=O)c1ccccc1O	Active

test system: Mus musculus; assay: Anticonvulsant activity against intraperitoneal picrotoxin-induced seizure in Albino CF1 mouse at 300 mg/kg, ip after 0.5 hrs; type: functional, organism-based; set-up: dose 300 mg/kg; conditions: not given; how it was run: as §2

SMILES	Activity
O=C1NC(=O)C(c2ccccc2)(c2ccccc2)N1 [PHENYTOIN]	inactive
C/C(=N/NC(=O)CCCN1C(=O)c2ccccc2C1=O)c1ccc(C)cc1	Active
Cc1ccc(NC(=O)CCCN2C(=O)c3ccccc3C2=O)c(C)c1	Active
O=C(CCCN1C(=O)c2ccccc2C1=O)Nc1ccc(Cl)cc1	Active

test system: Mus musculus; assay: Anticonvulsant activity against intraperitoneal picrotoxin-induced seizure in Albino CF1 mouse at 100 mg/kg, ip after 4 hrs; type: functional, organism-based; set-up: dose 100 mg/kg; conditions: not given; how it was run: as §2

SMILES	Activity
C/C(=N/NC(=O)CCCN1C(=O)c2ccccc2C1=O)c1ccccc1	Active
O=C(CCCN1C(=O)c2ccccc2C1=O)N/N=C\c1ccccc1	Active
Cc1cccc(C)c1NC(=O)CCCN1C(=O)c2ccccc2C1=O	Active

test system: Mus musculus; assay: Anticonvulsant activity against intraperitoneal picrotoxin-induced seizure in Albino CF1 mouse at 300 mg/kg, ip after 4 hrs; type: functional, organism-based; set-up: dose 300 mg/kg; conditions: not given; how it was run: as §2

SMILES	Activity
O=C1NC(=O)C(c2ccccc2)(c2ccccc2)N1 [PHENYTOIN]	inactive
C/C(=N/NC(=O)CCCN1C(=O)c2ccccc2C1=O)c1ccc(C)cc1	inactive
Cc1cc(NC(=O)CCCN2C(=O)c3ccccc3C2=O)ccc1Br	Active
Cc1ccc(NC(=O)CCCN2C(=O)c3ccccc3C2=O)c(C)c1	inactive
O=C(CCCN1C(=O)c2ccccc2C1=O)Nc1ccc(Cl)cc1	inactive
Cc1c(Cl)cccc1NC(=O)CCCN1C(=O)c2ccccc2C1=O	Active
C/C(=N/NC(=O)CCCN1C(=O)c2ccccc2C1=O)c1ccccc1O	Active

test system: Mus musculus; assay: Neurotoxicity in Albino CF1 mouse at 30 mg/kg, ip after 0.5 hrs by Rotarod test; type: toxicity, organism-based; set-up: dose 30 mg/kg, route intraperitoneal; conditions: in vivo
How it was run: (§3)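 Rotarod test in mice pre-trained to stay on the rod for two consecutive 90 s trials. Compounds given i.p. at 30, 100 or 300 mg/kg, with testing at 0.5 h and 4 h. Deficit was scored as failure to keep balance on the rod for 1 min in each of three trials. The value recorded is the lowest dose affecting half or more of the mice.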

SMILES	Activity
O=C(CCCN1C(=O)c2ccccc2C1=O)Nc1ccc(Cl)cc1	Active

test system: Mus musculus; assay: Neurotoxicity in Albino CF1 mouse at 100 mg/kg, ip after 0.5 hrs by Rotarod test; type: toxicity, organism-based; set-up: dose 100 mg/kg, route intraperitoneal; conditions: in vivo; how it was run: as §3

SMILES	Activity
O=C1NC(=O)C(c2ccccc2)(c2ccccc2)N1 [PHENYTOIN]	Active
C/C(=N/NC(=O)CCCN1C(=O)c2ccccc2C1=O)c1ccc(C)cc1	Active
Cc1cccc(C)c1NC(=O)CCCN1C(=O)c2ccccc2C1=O	Active
Cc1cc(NC(=O)CCCN2C(=O)c3ccccc3C2=O)ccc1Br	Active

test system: Mus musculus; assay: Neurotoxicity in Albino CF1 mouse at 300 mg/kg, ip after 0.5 hrs by Rotarod test; type: toxicity, organism-based; set-up: dose 300 mg/kg, route intraperitoneal; conditions: in vivo; how it was run: as §3

SMILES	Activity
C/C(=N/NC(=O)CCCN1C(=O)c2ccccc2C1=O)c1ccccc1	Not Active
O=C(CCCN1C(=O)c2ccccc2C1=O)N/N=C\c1ccccc1	Not Active
Cc1ccc(NC(=O)CCCN2C(=O)c3ccccc3C2=O)c(C)c1	Active
Cc1c(Cl)cccc1NC(=O)CCCN1C(=O)c2ccccc2C1=O	Active
C/C(=N/NC(=O)CCCN1C(=O)c2ccccc2C1=O)c1ccccc1O	Not Active

test system: Mus musculus; assay: Neurotoxicity in Albino CF1 mouse at 100 mg/kg, ip after 4 hrs by Rotarod test; type: toxicity, organism-based; set-up: dose 100 mg/kg, route intraperitoneal; conditions: in vivo; how it was run: as §3

SMILES	Activity
O=C1NC(=O)C(c2ccccc2)(c2ccccc2)N1 [PHENYTOIN]	Active
Cc1c(Cl)cccc1NC(=O)CCCN1C(=O)c2ccccc2C1=O	Active

test system: Mus musculus; assay: Neurotoxicity in Albino CF1 mouse at 300 mg/kg, ip after 4 hrs by Rotarod test; type: toxicity, organism-based; set-up: dose 300 mg/kg, route intraperitoneal; conditions: in vivo; how it was run: as §3

SMILES	Activity
C/C(=N/NC(=O)CCCN1C(=O)c2ccccc2C1=O)c1ccccc1	Not Active
O=C(CCCN1C(=O)c2ccccc2C1=O)N/N=C\c1ccccc1	Not Active
C/C(=N/NC(=O)CCCN1C(=O)c2ccccc2C1=O)c1ccc(C)cc1	Not Active
Cc1cccc(C)c1NC(=O)CCCN1C(=O)c2ccccc2C1=O	Active
Cc1cc(NC(=O)CCCN2C(=O)c3ccccc3C2=O)ccc1Br	Active
Cc1ccc(NC(=O)CCCN2C(=O)c3ccccc3C2=O)c(C)c1	Active
O=C(CCCN1C(=O)c2ccccc2C1=O)Nc1ccc(Cl)cc1	Active
C/C(=N/NC(=O)CCCN1C(=O)c2ccccc2C1=O)c1ccccc1O	Not Active

test system: Mus musculus; assay: Anticonvulsant activity against subcutaneous strychnine-induced seizure in Albino CF1 mouse at 100 mg/kg, ip after 4 hrs; type: functional, organism-based; set-up: dose 100 mg/kg; conditions: not given; how it was run: as §1

SMILES	Activity
C/C(=N/NC(=O)CCCN1C(=O)c2ccccc2C1=O)c1ccccc1	Active
O=C(CCCN1C(=O)c2ccccc2C1=O)N/N=C\c1ccccc1	Active
C/C(=N/NC(=O)CCCN1C(=O)c2ccccc2C1=O)c1ccccc1O	Active

test system: Mus musculus; assay: Anticonvulsant activity against subcutaneous strychnine-induced seizure in Albino CF1 mouse at 300 mg/kg, ip after 4 hrs; type: functional, organism-based; set-up: dose 300 mg/kg; conditions: not given; how it was run: as §1

SMILES	Activity
O=C1NC(=O)C(c2ccccc2)(c2ccccc2)N1 [PHENYTOIN]	inactive
C/C(=N/NC(=O)CCCN1C(=O)c2ccccc2C1=O)c1ccc(C)cc1	inactive
Cc1cccc(C)c1NC(=O)CCCN1C(=O)c2ccccc2C1=O	Active
Cc1cc(NC(=O)CCCN2C(=O)c3ccccc3C2=O)ccc1Br	inactive
Cc1ccc(NC(=O)CCCN2C(=O)c3ccccc3C2=O)c(C)c1	inactive
O=C(CCCN1C(=O)c2ccccc2C1=O)Nc1ccc(Cl)cc1	Active
Cc1c(Cl)cccc1NC(=O)CCCN1C(=O)c2ccccc2C1=O	inactive
